Converted amounts (≈) assume the structure as drawn. The source made the active and inactive calls. The rule behind the calls is not given here.
Tests used:
[1] = Selectivity index, ratio of IC50 for human U2OS cells to IC50 for intracellular Trypanosoma cruzi infected in human U2OS cells; format: toxicity, cell-based; conditions: for selectivity ratio: U2OS cells, read-out: Selectivity Index
In short: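 Host U2OS cell counts and intracellular parasite infection ratio were read from the same 72 h DRAQ5-stained confocal imaging assay. CC50 and EC50 came from 4-parameter logistic fits, and the selectivity index is their ratio.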

Trypanosoma cruzi [2] = test: Antitrypanosomal activity against intracellular Trypanosoma cruzi infected in human U2OS cells assessed as parasite growth inhibition incubated for 72 hrs by confocal microscopy; format: functional, organism-based
[3] = Permeability of compound incubated for 3 hrs by PAMPA assay; format: ADME; conditions: read-out: permeability
[4] = Kinetic solubility of compound in aqueous buffer at pH 6.8 incubated for 16 to 24 hrs by HPLC analysis; format: physicochemical; conditions: time 16-24 hrs, read-out: Kinetic_solubility
[5] = Intrinsic clearance in human liver microsomes at 1 uM incubated for 15 to 30 mins by LC/MS/MS analysis; format: ADME, Microsome; conditions: time 15-30 min
[6] = Intrinsic clearance in mouse liver microsomes at 1 uM incubated for 15 to 30 mins by LC/MS/MS analysis; format: ADME, Microsome; conditions: time 15-30 min
Trypanosoma cruzi [7] = test: Inhibition of Trypanosoma cruzi CYP51 upto 100 uM by fluorescence based assay
[8] = Selectivity index, ratio of IC50 for human THP-1 cells to IC50 for Leishmania donovani infected in human THP-1 cells; format: toxicity, cell-based; conditions: read-out: Selectivity Index
Trypanosoma cruzi [9] = test: Antitrypanosomal activity against acute-stage Trypanosoma cruzi CL Brener infected in BALB/c mouse assessed as reduction in parasite burden at 50 mg/kg, po bid administered for 5 days measured after 14 days by bioluminescence imaging based analysis; format: functional, organism-based; conditions: time 14.0 day

SMILES	IC50 (Trypanosoma cruzi [2]; Trypanosoma cruzi, U2OS, 72 h)	selectivity ratio [1]	other results
CCCN(CCC)c1nc(-c2ccccn2)nc2ccccc12	170 nM		
c1ccc(-c2nc(N3CCc4nc[nH]c4C3)c3ccccc3n2)nc1	21000 nM	2.3	
Cc1cnc(C)c(Nc2nc(-c3ccccn3)nc3ccccc23)c1	14000 nM	3.6	Papp at 3 h [3]: 20.1 ×10⁻⁶ cm/s; solubility kinetic [4]: 31 µg/mL (≈ 94.7 µM); CLint [5]: < 1 µL/min/mg; intrinsic clearance (CLint) [6]: 154 µL/min/mg
Fc1ccc(Nc2nc(-c3ccccn3)nc3ccccc23)cc1	1300 nM		
c1ccc(-c2nc(N3CCc4ncccc4C3)c3ccccc3n2)nc1	9200 nM	5.5	
CC1CCCN(c2nc(-c3ccccn3)nc3ccccc23)C1 (configuration not stated)	430 nM	19	Papp at 3 h [3]: 36.4 ×10⁻⁶ cm/s; solubility kinetic [4]: 69 µg/mL (≈ 227 µM); CLint [5]: 188 µL/min/mg; intrinsic clearance (CLint) [6]: 452 µL/min/mg
c1ccc(-c2nc(N3CCc4ccccc4C3)c3ccccc3n2)nc1	720 nM	6.6	Papp at 3 h [3]: 40.8 ×10⁻⁶ cm/s; solubility kinetic [4]: 10 µg/mL (≈ 29.5 µM); CLint [5]: 150 µL/min/mg; intrinsic clearance (CLint) [6]: 464 µL/min/mg
CCn1cc2nc(-c3ccccn3)nc(N3CCC(c4ccccn4)C3)c2n1 (configuration not stated)	100 nM	2.8	Papp at 3 h [3]: 22 ×10⁻⁶ cm/s; solubility kinetic [4]: 94 µg/mL (≈ 253 µM); CLint [5]: < 1 µL/min/mg; intrinsic clearance (CLint) [6]: 70 µL/min/mg
c1ccc(C2CCN(c3nc(-c4ccccn4)nc4ccccc34)C2)cc1 (configuration not stated)	280 nM	9.7	solubility kinetic [4]: 0.7 µg/mL (≈ 1.99 µM); intrinsic clearance (CLint) [6]: > 500 µL/min/mg
N#CC1CCCN(c2nc(-c3ccccn3)nc3ccccc23)C1 (configuration not stated)	18000 nM	2.7	
Cc1cccc(N2CCN(c3nc(-c4ccccn4)nc4ccccc34)CC2)n1	1900 nM	7	
c1ccc(-c2nc(N3CCC(c4ccccn4)C3)c3ccccc3n2)nc1 (stereo in doubt; 85-tR1)			Selectivity Index [1]: 4.2; IC50 (Trypanosoma cruzi [2]; u2os): 1100 nM
c1ccc(CCNc2nc(-c3ccccn3)nc3ccccc23)nc1	3400 nM	14	
c1ccc(-c2nc(N3CCCC3c3ccccn3)c3ccccc3n2)nc1 (configuration not stated)	1800 nM	25	
Cn1ncc2nc(-c3ccccn3)nc(N3CCC(c4ccccn4)C3)c21 (configuration not stated)	1800 nM	2.9	Papp at 3 h [3]: 17.1 ×10⁻⁶ cm/s; solubility kinetic [4]: 99 µg/mL (≈ 277 µM)
c1ccc(-c2nc(N3CCCC(c4ccccn4)C3)c3ccccc3n2)nc1 (configuration not stated)	1300 nM	7.3	
Cc1ccc(Nc2nc(-c3ccccn3)nc3ccccc23)cn1	31000 nM	1.6	
Cn1ccc2nc(-c3ccccn3)nc(N3CCC(c4ccccn4)C3)c21 (configuration not stated)	560 nM	16	Papp at 3 h [3]: 21.9 ×10⁻⁶ cm/s; solubility kinetic [4]: 90 µg/mL (≈ 253 µM)
Cc1cccnc1CNc1nc(-c2ccccn2)nc2ccccc12	1600 nM	15	
N#CC1CCN(c2nc(-c3ccccn3)nc3ccccc23)CC1	24000 nM	2.1	

SMILES	IC50 (Trypanosoma cruzi [2]; Trypanosoma cruzi, U2OS, 72 h)	selectivity ratio [1]	other results
OC1(c2ccccc2)CCN(c2nc(-c3ccccn3)nc3ccccc23)CC1	3300 nM	15	
c1ccc(-c2nc(N3CCC(c4ccccn4)C3)c3ccccc3n2)nc1 (racemic)			Activity (Trypanosoma cruzi [9]): inactive
c1ccc(CNc2nc(-c3ccccn3)nc3ccccc23)nc1	4400 nM	11	
c1ccc(CNc2nc(-c3ccccn3)nc3ccccc23)cc1	130 nM	57	
CCn1cnc2c(N3CCC(c4ccccn4)C3)nc(-c3ccccn3)nc21 (configuration not stated)	2700 nM	2.7	
CCC(C)Nc1nc(-c2ccccn2)nc2ccccc12 (configuration not stated)	2100 nM		
NC(=O)C1CCN(c2nc(-c3ccccn3)nc3ccccc23)C1 (configuration not stated)	23000 nM	2.2	
c1ccc(CCNc2nc(-c3ccccn3)nc3ccccc23)cc1	80 nM		
OC1(c2ccccc2)CCN(c2nc(-c3ccccn3)nc3ccccc23)C1 (configuration not stated)	35000 nM	2.8	
Cc1cccc(CNc2nc(-c3ccccn3)nc3ccccc23)n1	2400 nM	21	
CCn1ccc2nc(-c3ccccn3)nc(N3CCC(c4ccccn4)C3)c21 (configuration not stated)	180 nM	28	
c1ccc(-c2nc(N3CCN(c4ccccn4)CC3)c3ccccc3n2)nc1	3300 nM	6.4	
c1ccc(CN2CCN(c3nc(-c4ccccn4)nc4ccccc34)CC2)cc1	450 nM	27	
COc1ccc(Nc2nc(-c3ccccn3)nc3ccccc23)cc1	1200 nM		
c1ccc(-c2nc(NCCn3cnc4ccccc43)c3ccccc3n2)nc1	8200 nM	6.1	
c1ccc(-c2nc(NCc3nc4ccccc4o3)c3ccccc3n2)nc1	2500 nM	16	
Cc1ccc(Nc2nc(-c3ccccn3)nc3ccccc23)cc1	120 nM		
c1ccc(-c2nc(N3CCC(c4ccccn4)C3)c3ccccc3n2)nc1 (stereo in doubt; 85-tR2)			Selectivity Index [1]: 6.4; IC50 (Trypanosoma cruzi [2]; u2os): 960 nM
c1ccc(OC2CCN(c3nc(-c4ccccn4)nc4ccccc34)C2)cc1 (configuration not stated)		6.5	Papp at 3 h [3]: 43 ×10⁻⁶ cm/s; solubility kinetic [4]: 7.7 µg/mL (≈ 20.9 µM); CLint [5]: 361 µL/min/mg; intrinsic clearance (CLint) [6]: > 500 µL/min/mg

Further lines, with some results ahead:

IC50 (Trypanosoma cruzi [2]; Trypanosoma cruzi, U2OS, 72 h)	SMILES	selectivity ratio [1]	other results
2700 nM	CC(Nc1nc(-c2ccccn2)nc2ccccc12)c1ccccn1 (configuration not stated)	18	
100 nM	c1ccc(-c2nc(N3CCCCCC3)c3ccccc3n2)nc1		
1100 nM	c1ccc(-c2nc(N3CCCC3)c3ccccc3n2)nc1	8.6	
11000 nM	c1ccc(-c2nc(Nc3ccn4nccc4c3)c3ccccc3n2)nc1	2.9	
49000 nM	c1ccc(-c2nc(NCCn3ccnc3)c3ccccc3n2)nc1	1	
3300 nM	Cn1ccnc1CNc1nc(-c2ccccn2)nc2ccccc12	14	
6200 nM	c1ccc(-c2nc(Nc3ccc4[nH]ncc4c3)c3ccccc3n2)nc1	3.5	
410 nM	Fc1ccc(C2CCN(c3nc(-c4ccccn4)nc4ccccc34)C2)cc1 (configuration not stated)	9.2	inhibition (Trypanosoma cruzi [7]): inactive; intrinsic clearance (CLint) [6]: > 500 µL/min/mg
7400 nM	c1ccc(-c2nc(N3CCc4cccnc4C3)c3ccccc3n2)nc1	4.9	
7000 nM	N#CC1CCN(c2nc(-c3ccccn3)nc3ccccc23)C1 (configuration not stated)	7.2	
1500 nM	CCn1cc2c(N3CCC(c4ccccn4)C3)nc(-c3ccccn3)nc2n1 (configuration not stated)	2.3	
> 50000 nM	Cc1nc(-c2ccccn2)nc(NCc2ccccc2)c1Cl		selectivity ratio [8]: > 2.5
100 nM	Cc1ccc(Nc2nc(-c3ccccn3)nc3ccccc23)nc1	< 1	
9600 nM	Cn1cc(CNc2nc(-c3ccccn3)nc3ccccc23)cn1	5.2	
410 nM	CC1CCN(c2nc(-c3ccccn3)nc3ccccc23)CC1		Papp at 3 h [3]: 44.1 ×10⁻⁶ cm/s; solubility kinetic [4]: 59 µg/mL (≈ 194 µM); CLint [5]: 112 µL/min/mg; intrinsic clearance (CLint) [6]: > 500 µL/min/mg
430 nM	c1ccc(N2CCN(c3nc(-c4ccccn4)nc4ccccc34)CC2)cc1		Papp at 3 h [3]: 29.1 ×10⁻⁶ cm/s; solubility kinetic [4]: 15 µg/mL (≈ 40.8 µM); CLint [5]: 95 µL/min/mg; intrinsic clearance (CLint) [6]: > 500 µL/min/mg
4200 nM	c1ccc(-c2nc(NC3(c4ccccn4)CC3)c3ccccc3n2)nc1	12	Papp at 3 h [3]: 21.9 ×10⁻⁶ cm/s; solubility kinetic [4]: 84 µg/mL (≈ 247 µM); CLint [5]: 7 µL/min/mg; intrinsic clearance (CLint) [6]: 24 µL/min/mg
6300 nM	c1ccc(-c2nc(NCc3cccnc3)c3ccccc3n2)nc1	8	
900 nM	c1ccc(-c2nc(N3CCCCC3)c3ccccc3n2)nc1		
18000 nM	CCn1ncc2c(N3CCC(c4ccccn4)C3)nc(-c3ccccn3)nc21 (configuration not stated)	2.8	
510 nM	Fc1cccc(Nc2nc(-c3ccccn3)nc3ccccc23)c1	20	
2700 nM	c1ccc(-c2nc(NCc3nccs3)c3ccccc3n2)nc1	19	
860 nM	O=S(=O)(c1cccs1)N1CCc2nc(-c3ccccn3)nc(N3CCCCCC3)c2C1	> 58	
360 nM	c1ccc(C2CCCN(c3nc(-c4ccccn4)nc4ccccc34)C2)cc1 (configuration not stated)	6.4	Papp at 3 h [3]: 41.6 ×10⁻⁶ cm/s; solubility kinetic [4]: 0.1 µg/mL (≈ 0.273 µM); CLint [5]: 205 µL/min/mg; intrinsic clearance (CLint) [6]: 318 µL/min/mg
1200 nM	CCn1ncc2nc(-c3ccccn3)nc(N3CCC(c4ccccn4)C3)c21 (configuration not stated)	2.7	
27000 nM	c1ccc(-c2nc(N3CCn4ccnc4C3)c3ccccc3n2)nc1	1.9	
